Article PMC5552238 (EBioMedicine, 2017)

System: subcutaneous Hepa1-6 liver cancers
Assay: Subcutaneous Hepa1-6 liver cancers, 747 combined with low-dose sorafenib
Assay type: in vivo, mouse
Settings: sorafenib low dose 10 mg/kg
Procedure, shortened: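 Hepa1-6 cells (1.5 × 106) injected into right flank; mice randomized at ~0.5 cm tumors. Test compound given i.p. daily (0.5% HPMC/0.2% Tween), alone or with sorafenib 10 mg/kg intragastric. Volume = 1/2a × b². End-point paraffin sections stained for F4/80, Arg-1 and cleaved caspase-3 (primary overnight at 4 °C, HRP secondary 1 h at 37 °C, DAB). Sorted intratumoral CD8+ T cells analysed by qRT-PCR normalized to GAPDH/L32.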

CNC(=O)c1cc(Oc2ccc(NC(=O)Nc3ccc(Cl)c(C(F)(F)F)c3)cc2)ccn1 [sorafenib]
therapeutic effect on subcutaneous tumors: no efficacy
